{"source": "ChEMBL document CHEMBL1140884", "about": "“Oligodeoxyribonucleotide-based antagonists for Toll-like receptors 7 and 9” (2009)", "key": {"Mus musculus [1]": {"organism": "Mus musculus", "assay": "Inhibition of 5'-TCTGACRTTCT-X-TCTTRCAGTCT-3'-induced IL12 production in C57BL/6 mouse at 1:4 agonist to drug ratio by ELISA", "assay_type": "functional, organism-based", "in_short": "(§1)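 C57BL/6 mice (n=3) were given TLR9 agonist 0.25 mg/kg sc in the left flank and various antagonist doses sc in the right flank at the same time. Serum IL-12 was measured by sandwich ELISA 2 h after agonist.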"}, "Mus musculus [2]": {"organism": "Mus musculus", "assay": "Inhibition of 5'-TCTGACRTTCT-X-TCTTRCAGTCT-3'-induced IL12 production in C57BL/6 mouse measured after 2 hrs of induction by ELISA", "assay_type": "functional, organism-based", "in_short": "as §1"}, "Mus musculus [3]": {"test_system": "Mus musculus", "assay": "Inhibition of 5-TCTGACRTTCT-X-TCTTRCAGTCT-3-induced IL12 production in C57BL/6 mouse at 20 mg/kg, sc up to 120 hrs", "assay_type": "functional", "settings": "C57BL/6, sc, route subcutaneous", "in_short": "(§2)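 Female C57BL/6 mice, 6-8 weeks, n = 3, given antagonist 20 mg/kg sc. TLR9 agonist at 0.25 mg/kg sc at various intervals afterward; blood taken 2 h after agonist and serum IL-12 measured by sandwich ELISA. Representative of more than six independent experiments.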"}, "Mus musculus [4]": {"test_system": "Mus musculus", "assay": "Induction of IP10 secretion in C57BL/6 mouse at 20 mg/kg, sc", "assay_type": "functional, organism-based", "design": "dose 20 mg/kg", "in_short": "(§3)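 Female C57BL/6 mice, 6–8 weeks old (n=3), were injected sc with single compounds at 0.25 or 20 mg/kg. Serum was collected by retro-orbital bleed 2 h later and cytokines were measured by Luminex mouse 20-plex assay.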"}, "Mus musculus [5]": {"test_system": "Mus musculus", "assay": "Inhibition of 5'-TCTGACRTTCT-X-TCTTRCAGTCT-3'-induced IL12 production in C57BL/6 mouse treated 6 hrs of induction and measured after 2 hrs at 2 mg/kg, sc", "assay_type": "functional", "settings": "C57BL/6, sc, route subcutaneous", "in_short": "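Mice received antagonist sc at a low or high dose, then TLR9 agonist sc 6 h later. Serum IL-12 was determined 2 h after agonist administration.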"}, "Mus musculus [6]": {"test_system": "Mus musculus", "assay": "Induction of cytokine MIG secretion in C57BL/6 mouse at 20 mg/kg, sc", "assay_type": "functional, organism-based", "design": "dose 20 mg/kg", "in_short": "as §3"}, "Mus musculus [7]": {"test_system": "Mus musculus", "assay": "Inhibition of 5-TCTGACRTTCT-X-TCTTRCAGTCT-3-induced IL12 production in C57BL/6 mouse at 20 mg/kg, sc up to 168 hrs", "assay_type": "functional, organism-based", "design": "dose 20 mg/kg", "in_short": "as §2"}, "Mus musculus [8]": {"test_system": "Mus musculus", "assay": "Induction of IL10 secretion in C57BL/6 mouse at 20 mg/kg, sc", "assay_type": "functional, organism-based", "design": "dose 20 mg/kg", "in_short": "as §3"}, "Mus musculus [9]": {"test_system": "Mus musculus", "assay": "Induction of cytokine MCP1 secretion in C57BL/6 mouse at 20 mg/kg, sc", "assay_type": "functional, organism-based", "design": "dose 20 mg/kg", "in_short": "as §3"}, "[10]": {"biological_target": "T1, Toll-like receptor 9 (Mus musculus) (UniProt Q9EQU3)", "T1 sequence (whole entry)": "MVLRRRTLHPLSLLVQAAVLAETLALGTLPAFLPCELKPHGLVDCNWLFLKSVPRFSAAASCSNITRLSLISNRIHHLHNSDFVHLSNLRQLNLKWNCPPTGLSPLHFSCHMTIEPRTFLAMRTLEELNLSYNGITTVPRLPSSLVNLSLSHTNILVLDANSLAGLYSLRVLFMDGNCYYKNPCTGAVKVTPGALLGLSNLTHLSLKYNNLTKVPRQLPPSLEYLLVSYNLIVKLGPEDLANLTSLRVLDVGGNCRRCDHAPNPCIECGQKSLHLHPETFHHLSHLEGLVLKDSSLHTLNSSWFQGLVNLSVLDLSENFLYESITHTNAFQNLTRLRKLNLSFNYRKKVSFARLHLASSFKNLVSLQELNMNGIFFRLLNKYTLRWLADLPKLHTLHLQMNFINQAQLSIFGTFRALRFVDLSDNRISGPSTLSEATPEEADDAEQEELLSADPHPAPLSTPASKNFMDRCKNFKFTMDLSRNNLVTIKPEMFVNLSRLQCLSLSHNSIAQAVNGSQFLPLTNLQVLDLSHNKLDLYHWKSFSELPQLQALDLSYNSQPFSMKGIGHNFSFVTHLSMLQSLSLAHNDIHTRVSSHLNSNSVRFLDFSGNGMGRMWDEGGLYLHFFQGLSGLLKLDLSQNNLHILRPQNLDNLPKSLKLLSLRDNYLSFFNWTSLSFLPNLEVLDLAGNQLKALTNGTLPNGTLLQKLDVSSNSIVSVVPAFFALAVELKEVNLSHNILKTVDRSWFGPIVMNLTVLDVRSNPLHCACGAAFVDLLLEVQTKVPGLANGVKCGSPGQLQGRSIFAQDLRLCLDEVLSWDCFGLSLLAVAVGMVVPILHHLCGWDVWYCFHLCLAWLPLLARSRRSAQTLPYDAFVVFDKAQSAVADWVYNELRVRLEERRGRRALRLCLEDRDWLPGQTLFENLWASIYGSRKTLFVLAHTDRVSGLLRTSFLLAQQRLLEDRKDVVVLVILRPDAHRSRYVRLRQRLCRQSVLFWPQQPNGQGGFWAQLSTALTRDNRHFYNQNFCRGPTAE", "assay": "Antagonist activity at mouse TLR9 expressed in HEK293 cells assessed as inhibition of 5'-CTATCTGACGTTCTCTGT-3'-induced NF-kappaB activation by SEAP reporter gene assay", "assay_type": "functional, cell-based", "in_short": "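Mouse TLR9-HEK293 cells were transfected with a SEAP reporter for 6 h. They were then stimulated for 18 h with agonist (0.25 or 0.5 µg/mL) plus increasing antagonist concentrations or set agonist:antagonist ratios. Quanti-Blue read-out, reported as % NF-κB activity with agonist alone as 100%.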"}, "[11]": {"biological_target": "T1, Toll-like receptor 9 (Mus musculus)", "assay": "Agonist activity at mouse TLR9 expressed in HEK293 cells assessed as activation of NF-kappaB at 10 ug/mL by SEAP reporter gene assay", "assay_type": "functional, cell-based", "in_short": "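HEK293 cells stably expressing mouse TLR9 were transiently transfected with a SEAP reporter for 6 h. Compounds were added at 10 µg/mL for 18 h. SEAP was read with Quanti-Blue substrate and expressed as fold change in NF-κB activity.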"}, "Mus musculus [12]": {"test_system": "Mus musculus", "assay": "Inhibition of 5-TCTGACRTTCT-X-TCTTRCAGTCT-3-induced IL12 production in C57BL/6 mouse treated 6 hrs of induction and measured after 2 hrs at 20 mg/kg, sc", "assay_type": "functional", "settings": "C57BL/6, sc, route subcutaneous"}, "Mus musculus [13]": {"test_system": "Mus musculus", "assay": "Induction of IL12 secretion in C57BL/6 mouse at 20 mg/kg, sc", "assay_type": "functional, organism-based", "design": "dose 20 mg/kg", "in_short": "as §3"}, "Mus musculus [14]": {"test_system": "Mus musculus", "assay": "Induction of IL6 secretion in C57BL/6 mouse at 20 mg/kg, sc", "assay_type": "functional, organism-based", "design": "dose 20 mg/kg", "in_short": "as §3"}, "Mus musculus [15]": {"test_system": "Mus musculus", "assay": "Induction of cytokine KC secretion in C57BL/6 mouse at 20 mg/kg, sc", "assay_type": "functional, organism-based", "design": "dose 20 mg/kg", "in_short": "as §3"}}, "note": "Activity calls are given as the source filed them. The rule behind the calls is not given here.", "data": [{"molecule": "CO[C@@H]1[C@H](OP(=O)(S)OC[C@H]2O[C@@H](n3ccc(N)nc3=O)C[C@@H]2OP(=O)(S)OC[C@H]2O[C@@H](n3cnc4c(=O)[nH]c(N)nc43)C[C@@H]2OP(=O)(S)OC[C@H]2O[C@@H](n3cc(C)c(=O)[nH]c3=O)C[C@@H]2OP(=O)(S)OC[C@H]2O[C@@H](n3cc(C)c(=O)[nH]c3=O)C[C@@H]2OP(=O)(S)OC[C@H]2O[C@@H](n3ccc(N)nc3=O)C[C@@H]2OP(=O)(S)OC[C@H]2O[C@@H](n3cc(C)c(=O)[nH]c3=O)C[C@@H]2OP(=O)(S)OC[C@H]2O[C@@H](n3ccc(N)nc3=O)C[C@@H]2OP(=O)(S)OC[C@H]2O[C@@H](n3cc(C)c(=O)[nH]c3=O)C[C@@H]2OP(=O)(S)OC[C@H]2O[C@@H](n3cnc4c(=O)[nH]c(N)nc43)C[C@@H]2OP(=O)(S)OC[C@H]2O[C@@H](n3cc(C)c(=O)[nH]c3=O)C[C@@H]2O)[C@@H](COP(=O)(S)O[C@H]2[C@@H](OC)[C@H](n3cnc4c(=O)[nH]c(N)nc43)O[C@@H]2COP(=O)(S)O[C@H]2C[C@H](n3cc(C)c(=O)[nH]c3=O)O[C@@H]2COP(=O)(S)O[C@H]2C[C@H](n3ccc(N)nc3=O)O[C@@H]2COP(=O)(S)O[C@H]2C[C@H](n3cc(C)c(=O)[nH]c3=O)O[C@@H]2COP(=O)(S)O[C@H]2C[C@H](n3cnc4c(N)ncnc43)O[C@@H]2COP(=O)(S)O[C@H]2C[C@H](n3cc(C)c(=O)[nH]c3=O)O[C@@H]2COP(=O)(S)O[C@@H]2C[C@@H](n3ccc(N)nc3=O)O[C@H]2CO)O[C@H]1n1cnc2c(N)ncnc21", "note": "(stereo not given in full)", "values": [{"measurement": "Activity", "setting": "Mus musculus [1]", "value": "Active"}, {"measurement": "Activity", "setting": "Mus musculus [2]", "value": "Dose-dependent effect"}, {"measurement": "inhibition in vivo at 20 mg/kg", "setting": "Mus musculus [3]", "value": 50, "unit": "%"}, {"measurement": "Activity", "setting": "Mus musculus [4]", "value": "inactive"}, {"measurement": "inhibition in vivo at 2 mg/kg", "setting": "Mus musculus [5]", "value": 50, "unit": "%"}, {"measurement": "Activity", "setting": "Mus musculus [6]", "value": "inactive"}, {"measurement": "Activity", "setting": "Mus musculus [7]", "value": "Active"}, {"measurement": "Activity", "setting": "Mus musculus [8]", "value": "inactive"}, {"measurement": "Activity", "setting": "Mus musculus [9]", "value": "inactive"}, {"measurement": "Activity", "setting": "[10]", "value": "Dose-dependent effect"}, {"measurement": "Activity", "setting": "[11]", "value": "inactive"}, {"measurement": "inhibition in vivo at 20 mg/kg", "setting": "Mus musculus [12]", "value": 90, "unit": "%"}, {"measurement": "Activity", "setting": "Mus musculus [13]", "value": "inactive"}, {"measurement": "Activity", "setting": "Mus musculus [14]", "value": "inactive"}, {"measurement": "Activity", "setting": "Mus musculus [15]", "value": "inactive"}]}]}
